From ChEMBL document CHEMBL3352129, “Synthesis and biological activity of cyclolinopeptide A analogues modified with γ(3)-bis(homophenylalanine)” (Eur J Med Chem, 2014)
The source made the active and inactive calls. The calls are words filed in the database; no cut-off is given here. Numbered stars: 1 amine (or outer) side, 2 acyl side, 3 side chain; on linkers, the order of the positions; unused ones are H or OH. Square brackets hold non-standard residues; d marks the D form. Peptide text beside a SMILES is read from it. GABA(3S-Bn) = O=C(C[C@@H](CN[*:1])Cc1ccccc1)[*:2]; GABA(3R-Bn) = O=C(C[C@H](CN[*:1])Cc1ccccc1)[*:2]

Key:
PBMC [1] = assay: Cytotoxicity against human PBMC cells at 1 to 100 ug/ml after 24 hrs by MTT assay; format: cell-based
Summary of the method: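 Human PBMC from a single donor were plated at 3×10^5/well in RPMI-1640 with 10% FCS. Compounds at 1, 10 or 100 μg/mL were added for 24 h. Viability was read by MTT and expressed as percent viable cells versus matching DMSO controls.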

PBMC [2] = assay: Antiproliferative activity against human PBMC assessed as inhibition of PHA-induced proliferation at 1 to 100 ug/ml; format: functional, cell-based
Summary of the method: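 Human PBMC from a single donor were isolated on a ficoll gradient and plated at 2×10^5 cells/well in RPMI-1640 with 10% FCS. Stimulation was PHA 5 μg/mL. Compounds were tested at 1, 10 and 100 μg/mL, with DMSO dilutions as control. After 4 days, proliferation was read by MTT. Result is mean OD of quadruplicate wells ± SE.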

[3] = Retention time of the compound; format: physicochemical
Blood [4] = assay: Inhibition of LPS-induced TNFalpha secretion in human whole blood cells at 5 ug/ml by immune assay; format: functional
Summary of the method: (§1)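 Venous blood from a single donor was diluted 10× in RPMI-1640 and stimulated with E. coli LPS 1 μg/mL, serotype 0:111:B4. Compounds were added at 5 or 25 μg/mL, with DMSO dilutions as controls. After overnight culture, supernatants were frozen at −20 °C. TNF-α was then measured by ELISA.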

Blood [5] = assay: Inhibition of LPS-induced TNFalpha secretion in human whole blood cells at 25 ug/ml by immune assay; format: functional; summary of the method: as §1
Mus musculus [6] = assay: Immunosuppressive effect in ovalbumin-induced mouse delayed type hypersensitivity model assessed as inhibition of DTH reaction at 100 ug, ip treated 2 hrs before ovalbumin sensitization; format: functional
Summary of the method: (§2)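 CBA mice were sensitized s.c. at tail base with 5 μg OVA in complete Freund's adjuvant. After 4 days they were challenged with 50 μg OVA in incomplete adjuvant in hind foot pads. Swelling was measured by caliper 24 h later. Unsensitized challenged mice gave background. Compounds in DMSO/saline were given i.p. 2 h before sensitization or 2 h before elicitation, with solvent controls. Result: 5 mice/group, DTH units (10^-2 cm) ± SE.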

Mus musculus [7] = assay: Immunosuppressive effect in ovalbumin-induced mouse delayed type hypersensitivity model assessed as inhibition of DTH reaction at 100 ug, ip treated 2 hrs before elicitation of DTH reaction with secoond dose of antigen; format: functional, organism-based; summary of the method: as §2
Blood [8] = assay: Stimulation of LPS-induced TNFalpha secretion in human whole blood cells at 5 ug/ml by immuno assay; format: functional, cell-based; summary of the method: as §1
Blood [9] = assay: Stimulation of LPS-induced TNFalpha secretion in human whole blood cells at 25 ug/ml by immuno assay; format: functional, cell-based; summary of the method: as §1

SMILES | Retention_time [3] [min] | Activity (PBMC [1]) | inhibition (PBMC [2]) | inhibition at 5 µg/mL (Blood [4]) [%] | inhibition at 25 µg/mL (Blood [5]) [%] | inhibition (Mus musculus [6]) | inhibition (Mus musculus [7]) | Activity (Blood [8]) | Activity (Blood [9]) | inhibition (Blood [4]) | inhibition (Blood [5]) | inhibition (INH) (Mus musculus [6]) [%]
CC[C@H](C)[C@@H]1NC(=O)[C@H](CC(C)C)NC(=O)C[C@H](Cc2ccccc2)CNC(=O)C[C@H](Cc2ccccc2)CNC(=O)[C@@H]2CCCN2C(=O)[C@@H]2CCCN2C(=O)[C@H](C(C)C)NC(=O)[C@H](CC(C)C)NC(=O)[C@H]([C@@H](C)CC)NC1=O (cyclo(IILVPP[GABA(3S-Bn)][GABA(3S-Bn)]L)) | 10.11 | Dose-dependent effect | Active |  |  |  |  |  |  |  |  | 
CC[C@H](C)[C@@H]1NC(=O)[C@H](CC(C)C)NC(=O)C[C@H](Cc2ccccc2)CNC(=O)C[C@@H](Cc2ccccc2)CNC(=O)[C@@H]2CCCN2C(=O)[C@@H]2CCCN2C(=O)[C@H](C(C)C)NC(=O)[C@H](CC(C)C)NC(=O)[C@H]([C@@H](C)CC)NC1=O (cyclo(IILVPP[GABA(3R-Bn)][GABA(3S-Bn)]L)) | 9.605 | Dose-dependent effect | Active |  |  |  |  |  |  |  |  | 
CC[C@H](C)[C@@H]1NC(=O)[C@H](CC(C)C)NC(=O)C[C@H](Cc2ccccc2)CNC(=O)[C@H](Cc2ccccc2)NC(=O)[C@@H]2CCCN2C(=O)[C@@H]2CCCN2C(=O)[C@H](C(C)C)NC(=O)[C@H](CC(C)C)NC(=O)[C@H]([C@@H](C)CC)NC1=O (cyclo(F[GABA(3S-Bn)]LIILVPP)) | 11.63 | Non-toxic | Active | 55 | 42 | Active | Active |  |  |  |  | 
CC[C@H](C)[C@@H]1NC(=O)[C@H](CC(C)C)NC(=O)C[C@@H](Cc2ccccc2)CNC(=O)C[C@H](Cc2ccccc2)CNC(=O)[C@@H]2CCCN2C(=O)[C@@H]2CCCN2C(=O)[C@H](C(C)C)NC(=O)[C@H](CC(C)C)NC(=O)[C@H]([C@@H](C)CC)NC1=O (cyclo(IILVPP[GABA(3S-Bn)][GABA(3R-Bn)]L)) | 10.543 | Dose-dependent effect | Active |  |  |  |  |  |  |  |  | 
CC[C@H](C)[C@@H]1NC(=O)[C@H](CC(C)C)NC(=O)[C@H](Cc2ccccc2)NC(=O)C[C@@H](Cc2ccccc2)CNC(=O)[C@@H]2CCCN2C(=O)[C@@H]2CCCN2C(=O)[C@H](C(C)C)NC(=O)[C@H](CC(C)C)NC(=O)[C@H]([C@@H](C)CC)NC1=O (cyclo(FLIILVPP[GABA(3R-Bn)])) | 10.033 | Dose-dependent effect | Active |  |  |  |  |  |  |  |  | 
CC[C@H](C)[C@@H]1NC(=O)[C@H](CC(C)C)NC(=O)C[C@@H](Cc2ccccc2)CNC(=O)[C@H](Cc2ccccc2)NC(=O)[C@@H]2CCCN2C(=O)[C@@H]2CCCN2C(=O)[C@H](C(C)C)NC(=O)[C@H](CC(C)C)NC(=O)[C@H]([C@@H](C)CC)NC1=O (cyclo(F[GABA(3R-Bn)]LIILVPP)) | 11.87 | Dose-dependent effect | Active |  |  |  |  |  |  |  |  | 
CC[C@H](C)[C@@H]1NC(=O)[C@H](CC(C)C)NC(=O)[C@H](Cc2ccccc2)NC(=O)C[C@H](Cc2ccccc2)CNC(=O)[C@@H]2CCCN2C(=O)[C@@H]2CCCN2C(=O)[C@H](C(C)C)NC(=O)[C@H](CC(C)C)NC(=O)[C@H]([C@@H](C)CC)NC1=O (cyclo(FLIILVPP[GABA(3S-Bn)])) | 9.89 | Dose-dependent effect | Active |  |  |  |  |  |  |  |  | 
CC[C@H](C)[C@@H]1NC(=O)[C@H](CC(C)C)NC(=O)C[C@@H](Cc2ccccc2)CNC(=O)C[C@@H](Cc2ccccc2)CNC(=O)[C@@H]2CCCN2C(=O)[C@@H]2CCCN2C(=O)[C@H](C(C)C)NC(=O)[C@H](CC(C)C)NC(=O)[C@H]([C@@H](C)CC)NC1=O (cyclo(IILVPP[GABA(3R-Bn)][GABA(3R-Bn)]L)) | 9.242 | Dose-dependent effect | Active |  |  |  |  |  |  |  |  | 

The next lines start with results.

Retention_time [3] [min] | SMILES | Activity (PBMC [1]) | inhibition (PBMC [2]) | inhibition at 5 µg/mL (Blood [4]) [%] | inhibition at 25 µg/mL (Blood [5]) [%] | inhibition (Mus musculus [6]) | inhibition (Mus musculus [7]) | Activity (Blood [8]) | Activity (Blood [9]) | inhibition (Blood [4]) | inhibition (Blood [5]) | inhibition (INH) (Mus musculus [6]) [%]
13.177 | CC[C@H](C)[C@H](N)C(=O)N[C@H](C(=O)N[C@@H](CC(C)C)C(=O)N[C@H](C(=O)N1CCC[C@H]1C(=O)N1CCC[C@H]1C(=O)N[C@@H](Cc1ccccc1)C(=O)NC[C@H](CC(=O)N[C@@H](CC(C)C)C(=O)O)Cc1ccccc1)C(C)C)[C@@H](C)CC (H-IILVPPF[GABA(3S-Bn)]L-OH) | Non-toxic | inactive |  |  |  |  | Active | Active |  |  | 
13.938 | CC[C@H](C)[C@H](N)C(=O)N[C@H](C(=O)N[C@@H](CC(C)C)C(=O)N[C@H](C(=O)N1CCC[C@H]1C(=O)N1CCC[C@H]1C(=O)NC[C@H](CC(=O)NC[C@@H](CC(=O)N[C@@H](CC(C)C)C(=O)O)Cc1ccccc1)Cc1ccccc1)C(C)C)[C@@H](C)CC (H-IILVPP[GABA(3S-Bn)][GABA(3R-Bn)]L-OH) | Non-toxic | inactive |  |  |  |  |  |  |  |  | 
12.69 | CC[C@H](C)[C@H](N)C(=O)N[C@H](C(=O)N[C@@H](CC(C)C)C(=O)N[C@H](C(=O)N1CCC[C@H]1C(=O)N1CCC[C@H]1C(=O)NC[C@H](CC(=O)N[C@@H](Cc1ccccc1)C(=O)N[C@@H](CC(C)C)C(=O)O)Cc1ccccc1)C(C)C)[C@@H](C)CC (H-IILVPP[GABA(3S-Bn)]FL-OH) | Non-toxic | inactive |  |  |  |  | Active | Active |  |  | 
13.085 | CC[C@H](C)[C@H](N)C(=O)N[C@H](C(=O)N[C@@H](CC(C)C)C(=O)N[C@H](C(=O)N1CCC[C@H]1C(=O)N1CCC[C@H]1C(=O)NC[C@@H](CC(=O)NC[C@H](CC(=O)N[C@@H](CC(C)C)C(=O)O)Cc1ccccc1)Cc1ccccc1)C(C)C)[C@@H](C)CC (H-IILVPP[GABA(3R-Bn)][GABA(3S-Bn)]L-OH) | Non-toxic | inactive |  |  |  |  | Active | Active |  |  | 
13.383 | CC[C@H](C)[C@H](N)C(=O)N[C@H](C(=O)N[C@@H](CC(C)C)C(=O)N[C@H](C(=O)N1CCC[C@H]1C(=O)N1CCC[C@H]1C(=O)NC[C@@H](CC(=O)N[C@@H](Cc1ccccc1)C(=O)N[C@@H](CC(C)C)C(=O)O)Cc1ccccc1)C(C)C)[C@@H](C)CC (H-IILVPP[GABA(3R-Bn)]FL-OH) | Non-toxic | inactive |  |  |  |  |  |  | Active | Active | 
14.168 | CC[C@H](C)[C@H](N)C(=O)N[C@H](C(=O)N[C@@H](CC(C)C)C(=O)N[C@H](C(=O)N1CCC[C@H]1C(=O)N1CCC[C@H]1C(=O)N[C@@H](Cc1ccccc1)C(=O)NC[C@@H](CC(=O)N[C@@H](CC(C)C)C(=O)O)Cc1ccccc1)C(C)C)[C@@H](C)CC (H-IILVPPF[GABA(3R-Bn)]L-OH) | Non-toxic | inactive |  |  |  |  |  |  |  | Active | 
14.073 | CC[C@H](C)[C@H](N)C(=O)N[C@H](C(=O)N[C@@H](CC(C)C)C(=O)N[C@H](C(=O)N1CCC[C@H]1C(=O)N1CCC[C@H]1C(=O)NC[C@@H](CC(=O)NC[C@@H](CC(=O)N[C@@H](CC(C)C)C(=O)O)Cc1ccccc1)Cc1ccccc1)C(C)C)[C@@H](C)CC (H-IILVPP[GABA(3R-Bn)][GABA(3R-Bn)]L-OH) | Non-toxic | inactive |  |  | Active | Active |  |  | Active | Active | 50
13.233 | CC[C@H](C)[C@H](N)C(=O)N[C@H](C(=O)N[C@@H](CC(C)C)C(=O)N[C@H](C(=O)N1CCC[C@H]1C(=O)N1CCC[C@H]1C(=O)NC[C@H](CC(=O)NC[C@H](CC(=O)N[C@@H](CC(C)C)C(=O)O)Cc1ccccc1)Cc1ccccc1)C(C)C)[C@@H](C)CC (H-IILVPP[GABA(3S-Bn)][GABA(3S-Bn)]L-OH) | Non-toxic | inactive |  |  |  |  | Active | Active |  |  | 
